{"source": "ChEMBL document CHEMBL1649328", "about": "“Assessment of pandemic and seasonal influenza A (H1N1) virus susceptibility to neuraminidase inhibitors in three enzyme activity inhibition assays” (Antimicrob Agents Chemother, 2010)", "key": {"Influenza A virus [1]": {"system": "Influenza A virus", "test": "Ratio of IC50 for influenza A (A/Washington/29/2009 (H1N1)) virus harboring neuraminidase H275Y mutant to IC50 for influenza A (A/Washington/29/2009 (H1N1)) virus expressing wild type enzyme by fetuin substrate based colorimetric assay", "type": "functional", "summary_of_the_method": "(§1)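 Colorimetric NA inhibition using a virus dilution that gave 0.4–0.8 OD549. Virus preincubated 1 h at 37°C with half-log inhibitor dilutions (0.03–1,000 nM final) in MES/CaCl2 pH 6.0 buffer. Fetuin (5.5 mg/ml final) then added for 18 h at 37°C. Released sialic acid detected by periodate oxidation and thiobarbituric acid, butanol extraction, read at 549 nm. IC50 curve-fitted, ≥2 experiments. Ratio is variant IC50 over wild-type reference IC50.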"}, "Influenza A virus [2]": {"system": "Influenza A virus", "test": "Antiviral activity against influenza A (A/Montana/02/2009 (H1N1)) virus harboring neuraminidase H275Y mutant after 30 mins by NA-star substrate based chemiluminescent assay", "type": "functional, organism-based", "summary_of_the_method": "(§2)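 Titrated virus in NA-Star buffer (26 mM MES, 4 mM CaCl2, pH 6.0) was preincubated with ten half-log inhibitor dilutions (0.03–1,000 nM final) for 30 min at 37°C, then with substrate for 30 min at room temperature. Accelerator solution was added and luminescence read for 0.1 s. IC50 came from a Vmax·[1−x/(K+x)] fit, mean of ≥3 experiments.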"}, "Influenza A virus [3]": {"system": "Influenza A virus", "test": "Ratio of IC50 for influenza A (A/North Carolina/01/2009 (H1N1)) virus harboring neuraminidase H275Y mutant to IC50 for influenza A (A/Washington/29/2009 (H1N1)) virus expressing wild type enzyme by fetuin substrate based colorimetric assay", "type": "functional"}, "Influenza A virus [4]": {"system": "Influenza A virus", "test": "Ratio of IC50 for influenza A (A/New York/18/2009 (H1N1)) virus harboring neuraminidase H275Y mutant to IC50 for influenza A (A/Washington/10/2008 (H1N1)) virus expressing wild type enzyme by fetuin substrate based colorimetric assay", "type": "functional"}, "Influenza A virus [5]": {"system": "Influenza A virus", "test": "Ratio of IC50 for influenza A (A/Singapore/91/2009 (H1N1)) virus harboring neuraminidase H275Y mutant to IC50 for influenza A (A/Washington/29/2009 (H1N1)) virus expressing wild type enzyme by NA-star substrate based chemiluminescent assay", "type": "functional", "summary_of_the_method": "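Chemiluminescent NA inhibition in MES 26 mM/CaCl2 4 mM buffer, pH 6.0. […] Luminescence read for 0.1 s. IC50 from the fit y = Vmax·{1 − [x/(K + x)]}, mean of ≥3 experiments. Ratio is the H275Y variant IC50 over the pandemic wild-type reference IC50.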"}, "Influenza A virus [6]": {"system": "Influenza A virus", "test": "Antiviral activity against influenza A (A/Hong Kong/2369/2009 (H1N1)) virus harboring neuraminidase H275Y mutant after 30 mins by MUNANA substrate based fluorometric assay", "type": "functional, organism-based", "summary_of_the_method": "(§3)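 Fluorometric NA inhibition with MUNANA (100 μM final). Titrated virus in NA-Star buffer (26 mM MES, 4 mM CaCl2, pH 6.0) was preincubated with ten half-log inhibitor dilutions (0.03–1,000 nM final) for 30 min at 37°C, then with substrate for 30 min at 37°C. The reaction was stopped with 0.1 M glycine in 25% ethanol, pH 10.7, and 4-methylumbelliferone was read at ex 365/em 450 nm. IC50 came from a Vmax·[1−x/(K+x)] fit, mean of ≥3 experiments.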"}, "Influenza A virus [7]": {"system": "Influenza A virus", "test": "Ratio of IC50 for influenza A (A/Washington/29/2009 (H1N1)) virus harboring neuraminidase H275Y mutant to IC50 for influenza A (A/Washington/29/2009 (H1N1)) virus expressing wild type enzyme by MUNANA substrate based fluorometric assay", "type": "functional", "summary_of_the_method": "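Fluorometric NA inhibition in MES/CaCl2 buffer, pH 6.0. Virus preincubated 30 min at 37°C with ten half-log inhibitor dilutions (0.03–1,000 nM final), then MUNANA (100 μM final) added for 30 min at 37°C. Stopped with 0.1 M glycine in 25% ethanol, pH 10.7. Read at ex 365/em 450 nm. IC50 curve-fitted, mean of ≥3 experiments. Ratio is variant IC50 over wild-type reference IC50.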"}, "Influenza A virus [8]": {"system": "Influenza A virus", "test": "Antiviral activity against influenza A (A/Singapore/57/2009 (H1N1)) virus harboring neuraminidase H275Y mutant after 16 to 18 hrs by fetuin substrate based colorimetric assay", "type": "functional, organism-based", "summary_of_the_method": "(§4)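 Colorimetric NA inhibition with fetuin substrate. Virus was diluted in NA-Star buffer (26 mM MES, 4 mM CaCl2, pH 6.0) to give OD549 of 0.4–0.8 after 18 h. It was preincubated with ten half-log inhibitor dilutions (0.03–1,000 nM final) for 1 h at 37°C, then with fetuin (5.5 mg/ml final) for 16–18 h at 37°C. Released sialic acid was read at 549 nm after periodate/TBA reaction and butanol extraction. IC50 came from a Vmax·[1−x/(K+x)] fit, mean of ≥2 experiments.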"}, "Influenza A virus [9]": {"system": "Influenza A virus", "test": "Antiviral activity against influenza A (A/Osaka/180/2009 (H1N1)) virus harboring neuraminidase H275Y mutant after 30 mins by MUNANA substrate based fluorometric assay", "type": "functional, organism-based", "summary_of_the_method": "as §3"}, "Influenza A virus [10]": {"system": "Influenza A virus", "test": "Ratio of IC50 for influenza A (A/Montana/02/2009 (H1N1)) virus harboring neuraminidase H275Y mutant to IC50 for influenza A (A/Washington/29/2009 (H1N1)) virus expressing wild type enzyme by NA-star substrate based chemiluminescent assay", "type": "functional"}, "Influenza A virus [11]": {"system": "Influenza A virus", "test": "Ratio of IC50 for influenza A (A/New York/18/2009 (H1N1)) virus harboring neuraminidase H275Y mutant to IC50 for influenza A (A/Washington/10/2008 (H1N1)) virus expressing wild type enzyme by MUNANA substrate based fluorometric assay", "type": "functional"}, "Influenza A virus [12]": {"system": "Influenza A virus", "test": "Ratio of IC50 for influenza A (A/Singapore/57/2009 (H1N1)) virus harboring neuraminidase H275Y mutant to IC50 for influenza A (A/Washington/29/2009 (H1N1)) virus expressing wild type enzyme by fetuin substrate based colorimetric assay", "type": "functional", "summary_of_the_method": "as §1"}, "Influenza A virus [13]": {"system": "Influenza A virus", "test": "Ratio of IC50 for influenza A (A/Montana/02/2009 (H1N1)) virus harboring neuraminidase H275Y mutant to IC50 for influenza A (A/Washington/29/2009 (H1N1)) virus expressing wild type enzyme by fetuin substrate based colorimetric assay", "type": "functional"}, "Influenza A virus [14]": {"system": "Influenza A virus", "test": "Antiviral activity against influenza A (A/Osaka/180/2009 (H1N1)) virus harboring neuraminidase H275Y mutant after 16 to 18 hrs by fetuin substrate based colorimetric assay", "type": "functional, organism-based", "summary_of_the_method": "as §4"}, "Influenza A virus [15]": {"system": "Influenza A virus", "test": "Ratio of IC50 for influenza A (A/Hong Kong/2369/2009 (H1N1)) virus harboring neuraminidase H275Y mutant to IC50 for influenza A (A/Washington/29/2009 (H1N1)) virus expressing wild type enzyme by NA-star substrate based chemiluminescent assay", "type": "functional"}, "Influenza A virus [16]": {"system": "Influenza A virus", "test": "Antiviral activity against influenza A (A/Washington/29/2009 (H1N1)) virus harboring neuraminidase H275Y mutant after 30 mins by NA-star substrate based chemiluminescent assay", "type": "functional, organism-based", "summary_of_the_method": "as §2"}, "Influenza A virus [17]": {"system": "Influenza A virus", "test": "Antiviral activity against influenza A (A/Singapore/57/2009 (H1N1)) virus harboring neuraminidase H275Y mutant after 30 mins by NA-star substrate based chemiluminescent assay", "type": "functional, organism-based", "summary_of_the_method": "as §2"}, "Influenza A virus [18]": {"system": "Influenza A virus", "test": "Ratio of IC50 for influenza A (A/Hong Kong/2369/2009 (H1N1)) virus harboring neuraminidase H275Y mutant to IC50 for influenza A (A/Washington/29/2009 (H1N1)) virus expressing wild type enzyme by fetuin substrate based colorimetric assay", "type": "functional"}}}
{"smiles": "C/C=C\\[C@@H]1C[C@H](C(=O)O)N[C@H]1[C@@H](NC(C)=O)[C@](C)(CCC)OC", "values": [{"measurement": "Ratio IC50", "setting": "Influenza A virus [1]", "result": 2}, {"measurement": "IC50", "setting": "Influenza A virus [2]", "result": 1, "unit": "nM"}, {"measurement": "Ratio IC50", "setting": "Influenza A virus [3]", "result": 2}, {"measurement": "Ratio IC50", "setting": "Influenza A virus [4]", "result": 1}, {"measurement": "Ratio IC50", "setting": "Influenza A virus [5]", "result": 1}, {"measurement": "IC50", "setting": "Influenza A virus [6]", "result": 1.67, "unit": "nM"}, {"measurement": "Ratio IC50", "setting": "Influenza A virus [7]", "result": 3}, {"measurement": "IC50", "setting": "Influenza A virus [8]", "result": 1.58, "unit": "nM"}, {"measurement": "IC50", "setting": "Influenza A virus [9]", "result": 2.44, "unit": "nM"}, {"measurement": "Ratio IC50", "setting": "Influenza A virus [10]", "result": 6}, {"measurement": "Ratio IC50", "setting": "Influenza A virus [11]", "result": 1}, {"measurement": "Ratio IC50", "setting": "Influenza A virus [12]", "result": 1}, {"measurement": "Ratio IC50", "setting": "Influenza A virus [13]", "result": 2}, {"measurement": "IC50", "setting": "Influenza A virus [14]", "result": 4.08, "unit": "nM"}, {"measurement": "Ratio IC50", "setting": "Influenza A virus [15]", "result": 3}, {"measurement": "IC50", "setting": "Influenza A virus [16]", "result": 1.62, "unit": "nM"}, {"measurement": "IC50", "setting": "Influenza A virus [17]", "result": 1.06, "unit": "nM"}, {"measurement": "Ratio IC50", "setting": "Influenza A virus [18]", "result": 3}]}
{"smiles": "CCC(CC)[C@H](NC(C)=O)[C@@H]1[C@H](O)[C@@H](C(=O)O)C[C@H]1NC(=N)N", "note": "[PERAMIVIR ANHYDROUS]", "values": [{"measurement": "Ratio IC50", "setting": "Influenza A virus [1]", "result": 332}, {"measurement": "IC50", "setting": "Influenza A virus [2]", "result": 15, "unit": "nM"}, {"measurement": "Ratio IC50", "setting": "Influenza A virus [3]", "result": 140}, {"measurement": "Ratio IC50", "setting": "Influenza A virus [4]", "result": 1}, {"measurement": "Ratio IC50", "setting": "Influenza A virus [5]", "result": 1}, {"measurement": "IC50", "setting": "Influenza A virus [6]", "result": 128, "unit": "nM"}, {"measurement": "Ratio IC50", "setting": "Influenza A virus [7]", "result": 751}, {"measurement": "IC50", "setting": "Influenza A virus [8]", "result": 84.8, "unit": "nM"}, {"measurement": "IC50", "setting": "Influenza A virus [9]", "result": 97.6, "unit": "nM"}, {"measurement": "Ratio IC50", "setting": "Influenza A virus [10]", "result": 136}, {"measurement": "Ratio IC50", "setting": "Influenza A virus [11]", "result": 1}, {"measurement": "Ratio IC50", "setting": "Influenza A virus [12]", "result": 173}, {"measurement": "Ratio IC50", "setting": "Influenza A virus [13]", "result": 111}, {"measurement": "IC50", "setting": "Influenza A virus [14]", "result": 195, "unit": "nM"}, {"measurement": "Ratio IC50", "setting": "Influenza A virus [15]", "result": 66}, {"measurement": "IC50", "setting": "Influenza A virus [16]", "result": 12.5, "unit": "nM"}, {"measurement": "IC50", "setting": "Influenza A virus [17]", "result": 11.8, "unit": "nM"}, {"measurement": "Ratio IC50", "setting": "Influenza A virus [18]", "result": 330}]}
